Series [1] deals with HeLa. The series can be described thus: Cytotoxicity against human HeLa cells. Type of series: functional, cell-based.
Series [2] has as its system K562. The series can be described thus: Cytotoxicity against human K562 cells. Type of series: functional, cell-based.
Series [3] has as its system HeLa. As to the kind of experiment: Cytostatic activity against human HeLa cells assessed as inhibition of cell proliferation after 72 hrs by Coulter counter analysis. Type of series: functional, cell-based. Summed up:
(§1)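 Each well received (5–7.5) × 10^4 tumor cells plus compound. L1210 cells grew 48 h and CEM and HeLa cells grew 72 h, at 37 °C in humidified CO2. Cells were then counted electronically, and IC50 was taken as the concentration inhibiting proliferation by 50%.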

Series [4] deals with CCRF-CEM. As to the kind of experiment: Cytostatic activity against human CEM cells assessed as inhibition of cell proliferation after 72 hrs by Coulter counter analysis. Type of series: functional, cell-based. In outline: as §1
In series [5] the test system is L1210. As to the kind of experiment: Cytostatic activity against mouse L1210 cells assessed as inhibition of cell proliferation after 48 hrs by Coulter counter analysis. Type of series: functional, cell-based. Particulars: L1210, 48 h. In outline: as §1
Series [6] has as its system MDCK. The series can be described thus: Cytotoxicity against dog MDCK cells assessed as alteration of cell morphology up to 100 uM by microscopic analysis. Type of series: cell-based, Canis lupus familiaris. Summed up:
(§2)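 Uninfected host-cell cultures were exposed to compound and examined by microscopy. Cytotoxicity was expressed as the minimum cytotoxic concentration (MCC) causing a microscopically detectable alteration of normal cell morphology.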

Series [7] can be described thus: Cytotoxicity against cat CRFK cells assessed as alteration of cell morphology up to 100 uM by microscopic analysis. Type of series: cell-based, Felis catus. Summed up: as §2
Series [8] concerns Vero. As to the kind of experiment: Cytotoxicity against african green monkey Vero cells assessed as alteration of cell morphology up to 100 uM by microscopic analysis. Type of series: cell-based. The note with it: chlorocebus sabaeus. Summed up:
as §2

The subject of series [9] is HeLa. The series can be described thus: Cytotoxicity against human HeLa cells assessed as alteration of cell morphology up to 100 uM by microscopic analysis. Type of series: cell-based. In outline: as §2
Series [10] relates to HEL. The series can be described thus: Cytotoxicity against human HEL cells assessed as alteration of cell morphology up to 100 uM by microscopic analysis. Type of series: cell-based. In outline: as §2
Series [11] deals with Human immunodeficiency virus 2. The series can be described thus: Antiviral activity against Human immunodeficiency virus 2 ROD infected in human CEM cells assessed as reduction of virus-induced giant cell formation at 250 uM after 4 to 5 days. Type of series: functional, organism-based. Particulars: CCRF-CEM. Summed up: (§3)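 CEM cells at 3 × 10^5 cells/mL were infected with HIV at 100 CCID50 per mL in the presence of compound dilutions. They were held 4–5 days at 37 °C in humidified CO2. Syncytium (giant cell) formation was scored microscopically, and EC50 was taken as the concentration inhibiting giant cell formation by 50%.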

Series [12] deals with Human immunodeficiency virus 1. As to the kind of experiment: Antiviral activity against Human immunodeficiency virus 1 3B infected in human CEM cells assessed as reduction of virus-induced giant cell formation at 250 uM after 4 to 5 days. Type of series: functional, organism-based. Particulars: CCRF-CEM. Summed up:
as §3

Series [13] has as its system Feline coronavirus. The series can be described thus: Antiviral activity against Feline coronavirus infected in cat CRFK cells assessed as reduction of virus-induced cytopathogenicity at 250 uM. Type of series: functional, organism-based.
The subject of series [14] is Felid alphaherpesvirus 1. The series can be described thus: Antiviral activity against Feline herpes virus infected in cat CRFK cells assessed as reduction of virus-induced cytopathogenicity at 250 uM. Type of series: functional, organism-based.
Series [15] has as its system Influenza B virus. The series can be described thus: Antiviral activity against Influenza B virus infected in dog MDCK cells assessed as reduction of virus-induced cytopathogenicity at 250 uM. Type of series: functional, organism-based. In outline: (§4)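 Confluent cell monolayers were infected with 100 CCID50 of virus while exposed to varying compound concentrations. Cytopathicity was scored once it was complete in untreated infected controls. EC50 was taken as the concentration that reduced virus-induced cytopathogenicity by 50%.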

In series [16] the test system is Influenza A virus. The series can be described thus: Antiviral activity against Influenza A virus H3N2 infected in dog MDCK cells assessed as reduction of virus-induced cytopathogenicity at 250 uM. Type of series: functional, organism-based. Summed up:
as §4

For series [17], the system named is Influenza A virus. As to the kind of experiment: Antiviral activity against Influenza A virus H1N1 infected in dog MDCK cells assessed as reduction of virus-induced cytopathogenicity at 250 uM. Type of series: functional, organism-based. In outline: as §4
The subject of series [18] is Punta Toro virus. The series can be described thus: Antiviral activity against Punta Toro virus infected in african green monkey Vero cells assessed as reduction of virus-induced cytopathogenicity at 250 uM. Type of series: functional, organism-based. In outline: (§5)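 Confluent monolayers (HEL fibroblasts, Vero, or HeLa cells as listed) were infected with 100 CCID50 of virus in the presence of varying compound concentrations. Virus-induced cytopathicity or plaque formation was scored once cytopathicity was complete in untreated infected controls. EC50 was taken as the concentration reducing cytopathogenicity or plaque formation by 50%.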

For series [19], the system named is Sindbis virus. The series can be described thus: Antiviral activity against Sindbis virus infected in african green monkey Vero cells assessed as reduction of virus-induced cytopathogenicity at 250 uM. Type of series: functional, organism-based. Summed up: as §5
Series [20] has as its system Coxsackievirus B4. The series can be described thus: Antiviral activity against Coxsackievirus B4 infected in african green monkey Vero cells assessed as reduction of virus-induced cytopathogenicity at 250 uM. Type of series: functional, organism-based. Summed up:
as §5

Series [21] relates to Mammalian orthoreovirus 1. The series can be described thus: Antiviral activity against Reovirus 1 infected in african green monkey Vero cells assessed as reduction of virus-induced cytopathogenicity at 250 uM. Type of series: functional, organism-based. Summed up:
as §5

Series [22] deals with Human respirovirus 3. As to the kind of experiment: Antiviral activity against Parainfluenza virus 3 infected in african green monkey Vero cells assessed as reduction of virus-induced cytopathogenicity at 250 uM. Type of series: functional, organism-based. Summed up: as §5
The subject of series [23] is Respiratory syncytial virus. The series can be described thus: Antiviral activity against Respiratory syncytial virus long infected in human HeLa cells assessed as reduction of virus-induced cytopathogenicity at 250 uM. Type of series: functional, organism-based. Summed up:
as §5

The subject of series [24] is Vesicular stomatitis virus. As to the kind of experiment: Antiviral activity against Vesicular stomatitis virus infected in human HeLa cells assessed as reduction of virus-induced cytopathogenicity at 250 uM. Type of series: functional, organism-based. Summed up:
as §4

Series [25] deals with Human alphaherpesvirus 1. As to the kind of experiment: Antiviral activity against thymidine kinase-deficient, ACV-resistant Herpes simplex virus 1 KOS infected in human HEL cells assessed as reduction of virus-induced cytopathogenicity at 250 uM. Type of series: functional, organism-based. Summed up:
as §4

For series [26], the system named is Vesicular stomatitis virus. The series can be described thus: Antiviral activity against Vesicular stomatitis virus infected in human HEL cells assessed as reduction of virus-induced cytopathogenicity at 250 uM. Type of series: functional, organism-based. Summed up:
as §4

The subject of series [27] is Human alphaherpesvirus 2. As to the kind of experiment: Antiviral activity against Herpes simplex virus 2 G infected in human HEL cells assessed as reduction of virus-induced cytopathogenicity at 250 uM. Type of series: functional, organism-based. The note with it: strain G. Summed up:
as §5

The subject of series [28] is Human alphaherpesvirus 1. The series can be described thus: Antiviral activity against Herpes simplex virus 1 KOS infected in human HEL cells assessed as reduction of virus-induced cytopathogenicity at 250 uM. Type of series: functional, organism-based. Summed up: as §5

The source made the active and inactive calls. No rule for the calls is given here.

In [1], `CCOP(=O)(OCC)C1CC(c2cccc3ccccc23)ON1C` (configuration not stated) displayed an IC50 of 50 µM.

In the case of `CCOP(=O)(OCC)C1CC(c2ccc3ccccc3c2)ON1C` (configuration not stated), in series [2], the IC50 was 90 µM.

Turning to `CCOP(=O)(OCC)[C@@H]1C[C@H](C(=O)Nc2ccc(C(C)=O)cc2)ON1C` (racemic), the IC50 is 211 µM in [3], 227 µM in [4] and 150 µM in series [5]. The Activity entry in series [6], in [7], in [8], in series [9] and in series [10] was “Non-toxic” throughout. Also, the inhibition result in series [11], in series [12], in series [13], in [14], in series [15] and in series [16] was “inactive” each time. Moreover, the inhibition entry in series [17], in series [18], in series [19], in series [20], in series [21] and in [22] was “inactive” each time. Further, the inhibition result in [23], in series [24], in [25], in series [26], in [27] and in series [28] was “inactive” in each case.

For `CCOP(=O)(OCC)[C@@H]1C[C@H](C(=O)Nc2cccc(F)c2)ON1C` (mixture of isomers), the IC50 in series [3] was ≥ 250 µM; in series [4], ≥ 250 µM; in series [5] it was 228 µM. The Activity result in series [6], in series [7], in series [8], in [9] and in series [10] was “Non-toxic” each time. For the same compound, the inhibition result in series [11], in series [12], in series [13], in series [14], in series [15] and in series [16] was “inactive” throughout. Further, the inhibition result in [17], in [18], in series [19], in [20], in series [21] and in series [22] was “inactive” in each case. Moreover, the inhibition entry in [23], in series [24], in [25], in series [26], in series [27] and in series [28] was “inactive” in each case.

For the compound `CCOP(=O)(OCC)[C@H]1C[C@H](C(=O)Nc2ccccc2F)ON1C` (mixture of isomers), the IC50 in series [3] is ≥ 250 µM; in [4], > 250 µM; in [5] it was > 250 µM. In addition, the Activity entry in [6], in [7], in series [8], in [9] and in [10] was “Non-toxic” in each case. Further, the inhibition result in [11], in series [12], in series [13], in [14], in [15] and in series [16] was “inactive” throughout. Further, the inhibition entry in series [17], in [18], in series [19], in [20], in series [21] and in [22] was “inactive” each time. The inhibition result in series [23], in series [24], in series [25], in series [26], in series [27] and in series [28] was “inactive” in each case.

As for `CCOP(=O)(OCC)[C@@H]1C[C@H](C(=O)Nc2ccccc2F)ON1C` (racemic), the values for the IC50 in [3], in series [4] and in series [5] were 177 µM, 145 µM and 130 µM, respectively. For the same compound, the Activity entry in [6], in series [7], in series [8], in series [9] and in series [10] was “Non-toxic” each time. Besides, the inhibition entry in [11], in series [12], in [13], in series [14], in series [15] and in series [16] was “inactive” each time. Besides, the inhibition result in series [17], in series [18], in series [19], in [20], in series [21] and in [22] was “inactive” each time. The inhibition entry in series [23], in [24], in series [25], in series [26], in series [27] and in series [28] was “inactive” in each case.

For the compound `CCOP(=O)(OCC)[C@H]1C[C@H](C(=O)Nc2ccccc2[N+](=O)[O-])ON1C` (mixture of isomers), the IC50 in [3] was > 250 µM; in [4], ≥ 250 µM; in series [5] it was 168 µM. Besides, the Activity entry in [6], in series [7], in series [8], in series [9] and in series [10] was “Non-toxic” in each case. In addition, the inhibition entry in series [11], in [12], in [13], in [14], in [15] and in [16] was “inactive” in each case. Moreover, the inhibition entry in series [17], in [18], in series [19], in series [20], in series [21] and in series [22] was “inactive” in each case. For the same compound, the inhibition result in [23], in series [24], in series [25], in series [26], in [27] and in [28] was “inactive” each time.
